Assays:
[1] = Drug uptake in HFF cells at 1 uM incubated for 1 to 48 hrs using [14C]-labelled compound by liquid scintillation counting; type: ADME, cell-based; conditions: human, time 1-48 hrs
Outline: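 HFF cells exposed to 1 μM [14C]-labelled compound for 1 to 48 h. Cell-associated radioactivity measured in duplicate to assess uptake.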

[2] = Drug metabolism in HFF cells assessed as PMEGpp levels at 1 uM measured for 14 days using [14C]-labelled compound by liquid scintillation counting; type: ADME, cell-based; conditions: human, 336 h, TDE = time-dependent effect, time 14 day
Outline: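 After 48 h exposure to 1 μM [14C]-labelled compound, drug removed from HFF cells. Persistence of intracellular PMEGpp followed over time; average of two separate determinations.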

[3] = Drug metabolism in HFF cells assessed as PMEGp levels at 1 uM incubated for 48 hrs using [14C]-labelled compound by liquid scintillation counting; type: ADME, cell-based; conditions: human
Outline: (§1)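 HFF cells exposed for 48 h to 1 μM [14C]-labelled compound, then drug removed. Intracellular PMEG, PMEGp and PMEGpp measured. Values are the average of two separate determinations.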

[4] = Drug metabolism in HFF cells assessed as PMEG levels at 1 uM incubated for 48 hrs using [14C]-labelled compound by liquid scintillation counting; type: ADME, cell-based; conditions: human; outline: as §1
[5] = Inhibition of HPV-11 DNA amplification in HEK293 cells incubated for 48 hrs by qPCR analysis; type: functional, cell-based, human papillomavirus 11
Outline: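 HEK-293 cells cotransfected with an HPV-11 origin-containing plasmid and HPV-11 E1 and E2 expression vectors, then exposed to drug dilutions and incubated. Ori-plasmid amplification is measured by quantitative real-time PCR and EC50 is calculated. At least three independent experiments.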

[6] = Inhibition of HPV-16 DNA amplification in HEK293 cells incubated for 48 hrs by qPCR analysis; type: functional, cell-based, Human papillomavirus 16
Outline: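 HEK-293 cells cotransfected with an HPV-16 origin-containing plasmid and HPV-16 E1 and E2 expression vectors, then treated with drug dilutions and incubated. Ori-plasmid amplification quantified by real-time qPCR; EC50 calculated from at least three independent experiments.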

[7] = Inhibition of HPV-11 DNA amplification in C-33-A cells incubated for 48 hrs by luciferase reporter gene assay; type: functional, cell-based, human papillomavirus 11
Outline: (§2)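 HPV-negative cervical cancer C33A cells transiently transfected with type-matched HPV-11, -16 or -18 E1 and E2 expression vectors plus an ori-plasmid carrying a NanoLuc reporter. After drug dilutions and incubation, ori-plasmid replication is read as the rise in luciferase activity and EC50 is determined. Cytotoxicity (CC50) is measured in C33A cells by CellTiter-Glo.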

[8] = (§3) Cytotoxicity in human C-33-A cells by CellTiter-Glo reagent assay; type: cell-based; conditions: C-33-A cells; outline: as §2
[9] = Selectivity index, ratio of CC50 for C-33-A cells to EC50 for inhibition of HPV-11 DNA amplification in C-33-A cells
Outline: (§4)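 Ratio CC50/EC50. CC50 is from CellTiter-Glo in C33A cells. EC50 is from NanoLuc luciferase readout of HPV ori-plasmid replication in C33A cells cotransfected with type-matched E1/E2 vectors.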

[10] = Inhibition of HPV-16 DNA amplification in C-33-A cells incubated for 48 hrs by luciferase reporter gene assay; type: functional, cell-based, Human papillomavirus 16; outline: as §2
[11] = Selectivity index, ratio of CC50 for C-33-A cells to EC50 for inhibition of HPV-16 DNA amplification in C-33-A cells; outline: as §4
[12] = Selectivity index, ratio of CC50 for C-33-A cells to EC90 for inhibition of HPV-16 DNA amplification in C-33-A cells
Outline: (§5)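 Ratio CC50/EC90. CC50 is from CellTiter-Glo cytotoxicity in C33A cells. EC90 is from NanoLuc luciferase readout of HPV-16 or -18 ori-plasmid replication in C33A cells cotransfected with type-matched E1/E2 vectors.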

[13] = Inhibition of HPV-18 DNA amplification in C-33-A cells incubated for 48 hrs by luciferase reporter gene assay; type: functional, cell-based, human papillomavirus 18; outline: as §2
[14] = Selectivity index, ratio of CC50 for C-33-A cells to EC50 for inhibition of HPV-18 DNA amplification in C-33-A cells; outline: as §4
[15] = Selectivity index, ratio of CC50 for C-33-A cells to EC90 for inhibition of HPV-18 DNA amplification in C-33-A cells; outline: as §5
[16] = Selectivity index, ratio of CC50 for C-33-A cells to EC90 for inhibition of HPV-11 DNA amplification in C-33-A cells
[17] = Selectivity index, ratio of CC50 for HEK293 cells to EC50 for inhibition of HPV-11 DNA amplification in HEK293 cells
Outline: (§6)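 Ratio CC50/EC50 in HEK-293 cells. CC50 is by CellTiter-Glo. EC50 is by qPCR of HPV-11 or HPV-16 ori-plasmid amplification in cells cotransfected with type-matched E1/E2 expression vectors.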

[18] = Selectivity index, ratio of CC50 for HEK293 cells to EC50 for inhibition of HPV-16 DNA amplification in HEK293 cells; outline: as §6
C-33-A = assay: as §3; type: cell-based; conditions: c-33-a; outline: as §2
human papillomavirus 11 = assay: Potency index, ratio of EC50 for cidofovir to EC50 for test compound for inhibition of HPV-11 DNA amplification in C-33-A cells incubated for 48 hrs by luciferase reporter gene assay; type: functional
[19] = Inhibition of HIV1 92US727 replication in PHA-P-stimulated human PBMCs incubated for 7 days by reverse transcriptase activity based assay; type: functional, cell-based, Human immunodeficiency virus 1, PBMC
Outline: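 Human PBMCs infected with a clinical HIV-1 isolate, with AZT as the positive control. Results are the mean of three replicates.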

[20] = Cytotoxicity in human PBMC cells; type: cell-based
Outline: (§7)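 Human PBMCs infected with a clinical HIV-1 isolate, with AZT as positive control. EC50 and CC50 reported as mean ± SD of three replicates; selectivity index = CC50/EC50.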

[21] = Selectivity index, ratio of CC50 for human PBMC to EC50 for inhibition of HIV1 92US727 replication in PHA-P-stimulated human PBMCs; type: toxicity; conditions: for selectivity ratio: PBMCs, read-out: Ratio CC50/EC50; outline: as §7
[22] = Inhibition of HSV2 replication in HFF cells incubated for 7 days; type: functional, cell-based, Human alphaherpesvirus 2
HFF = assay: (§8) Cytotoxicity in HFF cells incubated for 7 days by CellTiter-Glo assay; type: cell-based; conditions: human, hff, 168 h; time 7 day
[23] = Selectivity index, ratio of CC50 for HFF to EC50 for inhibition of HSV2 replication in HFF cells; type: toxicity, cell-based; conditions: human; for selectivity ratio: HFF cells, read-out: Ratio CC50/EC50
HEK293 = assay: Cytotoxicity in HEK293 cells by CellTiter-Glo assay; conditions: human, hek293
[24] = Stability in MEM supplemented with either normal or heat inactivated 10% FBS assessed as compound remaining at 37 degC after 38 days by reverse phase HPLC analysis; conditions: time 38.0 day
Outline: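 Compound incubated at 37 °C in MEM with 10% FBS, either normal or heat-inactivated. After 38 days, analysed by reverse-phase HPLC on a polar RP column with a water/methanol gradient at 0.8 mL/min. Remaining parent and monoester degradation product quantified as peak area.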

[25] = as §8; type: cell-based; conditions: human, HFF cells; time 7 day
[26] = Cytotoxicity in HEK293 cells by CellTiter-Glo assay; conditions: human, HEK293 cells
[27] = Drug level in HFF cells treated with 1 uM [14C]-labelled ODE-Bn-PMEG assessed as compound levels incubated for 48 hrs by liquid scintillation counting; type: ADME, cell-based; conditions: human
[28] = human papillomavirus 11, C-33-A, 48 h
[29] = Human papillomavirus 16, C-33-A, 48 h
[30] = human papillomavirus 18, C-33-A, 48 h
[31] = Human immunodeficiency virus 1, 92US727, PBMC, 168 h
[32] = Human alphaherpesvirus 2, HFF, 168 h

CCCCCCCCCCCCCCCCCCOCCOP(=O)(O)COCCn1cnc2c(=O)[nH]c(N)nc21
Drug uptake ([1]; TDE = time-dependent effect): Tde

CCCCCCCCCCCCCCCCCCOCCOP(=O)(COCCn1cnc2c(=O)[nH]c(N)nc21)OCc1ccccc1 (configuration not stated)
Drug uptake ([1]; TDE = time-dependent effect): Tde
Drug metabolism [2]: Tde
Drug uptake [3]: Metabolite_Detected
Drug uptake [4]: Metabolite_Detected

CCCCCCCCCCCCCCCCCCOCCOP(=O)(COCCn1cnc2c(=O)[nH]c(N)nc21)Oc1ccccc1 (configuration not stated)
EC50 [5]: 9500 nM
EC50 [6]: 5200 nM
EC50 [7, 28]: 100 nM
EC90 [7, 28]: 610 nM
CC50 [8]: 49000 nM
Ratio CC50/EC50 [9]: 490
EC50 [10, 29]: 90 nM
EC90 [10, 29]: 490 nM
Ratio CC50/EC50 [11]: 670
Ratio [12]: 120
EC50 [13, 30]: 60 nM
EC90 [13, 30]: 280 nM
Ratio CC50/EC50 [14]: 980
Ratio [15]: 210
Ratio [16]: 80

CCCCCCCCCCCCCCCCCCOCCOP(=O)(COCCn1cnc2c(=O)[nH]c(N)nc21)OCc1ccccc1 (stereo in doubt; form 1) [listing 1 of 2 here]
Ratio CC50/EC50 [17]: 42
EC50 [6]: 200 nM
Ratio CC50/EC50 [18]: 85
EC50 ([7]; c-33-a): 180 nM
EC90 ([7]; time 48 hrs): 720 nM
CC50 (C-33-A): ≥ 10000 nM
Ratio CC50/EC50 [9]: 61
EC50 ([10]; c-33-a): 40 nM
EC90 ([10]; time 48 hrs): 640 nM
Ratio CC50/EC50 [11]: >250
Ratio [12]: >16
EC50 ([13]; c-33-a): 100 nM
EC90 ([13]; time 48 hrs): 590 nM
Ratio CC50/EC50 [14]: >100
Ratio [15]: >17
Ratio EC50 (human papillomavirus 11): >300
EC50 ([19]; pbmc): 2 nM
CC50 ([20]; pbmc): 20 nM
Ratio CC50/EC50 ([21]; pbmc): 11
EC50 ([22]; hff): 22 nM
CC50 (HFF): 5200 nM
Ratio CC50/EC50 [23]: 240
CC50 (HEK293): 17000 nM
Ratio [16]: 15

CCCCCCCCCCCCCCCCCCOCCOP(=O)(COCCn1cnc2c(=O)[nH]c(N)nc21)OCc1ccccc1 (stereo in doubt; form 1) [listing 2 of 2 here]
Stability [24]: 83%

CCCCCCCCCCCCCCCCCCOCCOP(=O)(COCCn1cnc2c(=O)[nH]c(N)nc21)OCc1ccccc1 (stereo in doubt; form 2)
EC50 [5]: 400 nM
Ratio CC50/EC50 [17]: 230
EC50 [6]: 390 nM
Ratio CC50/EC50 [18]: 230
EC50 ([7]; c-33-a): 410 nM
EC90 ([7]; time 48 hrs): 1400 nM
Ratio CC50/EC50 [9]: >24
EC50 ([10]; c-33-a): 140 nM
EC90 ([10]; time 48 hrs): 890 nM
Ratio CC50/EC50 [11]: >71
Ratio [12]: >11
EC50 ([13]; c-33-a): 80 nM
EC90 ([13]; time 48 hrs): 720 nM
Ratio CC50/EC50 [14]: >130
Ratio [15]: >14
EC50 ([19]; pbmc): 4 nM
CC50 ([20]; pbmc): 70 nM
EC50 ([22]; hff): 33 nM
CC50 (HFF): 5400 nM
Ratio CC50/EC50 [23]: 160
CC50 (HEK293): 91000 nM
Ratio [16]: >7

CCCCCCCCCCCCCCCCCCOCCOP(=O)(COCCn1cnc2c(=O)[nH]c(N)nc21)OCc1ccccc1 (stereo in doubt; form 3)
EC50 [5]: 500 nM
Ratio CC50/EC50 [17]: 170
EC50 [6]: 690 nM
Ratio CC50/EC50 [18]: 120
EC50 ([7]; c-33-a): 710 nM
EC90 ([7]; time 48 hrs): 2500 nM
CC50 [8]: > 10000 nM
Ratio CC50/EC50 [9]: >14
EC50 ([10]; c-33-a): 220 nM
EC90 ([10]; time 48 hrs): 1500 nM
Ratio CC50/EC50 [11]: >45
Ratio [12]: >7
EC50 ([13]; c-33-a): 270 nM
EC90 ([13]; time 48 hrs): 1400 nM
Ratio CC50/EC50 [14]: >37
Ratio [15]: >7
EC50 [19, 31]: 3 nM
CC50 ([20]; pbmc): 40 nM
selectivity ratio [21]: 16.3
EC50 [22, 32]: 32 nM
CC50 at 168 h [25]: 6100 nM
selectivity ratio [23]: 190
CC50 (HEK293): 83000 nM
Ratio [16]: >4

Nc1nc2c(ncn2COCCO)c(=O)[nH]1 [ACYCLOVIR]
EC50 [22, 32]: 990 nM
CC50 at 168 h [25]: > 300000 nM
selectivity ratio [23]: > 300

Nc1ccn(C[C@@H](CO)OCP(=O)(O)O)c(=O)n1.O.O [CIDOFOVIR]
EC50 [5]: 150000 nM
Ratio CC50/EC50 [17]: >2
EC50 [6]: 150000 nM
Ratio CC50/EC50 [18]: >2
EC50 [7, 28]: > 300000 nM
EC90 [7, 28]: > 300000 nM
CC50 [8]: > 300000 nM
Ratio CC50/EC50 [9]: 1
EC50 [10, 29]: 220000 nM
EC90 [10, 29]: > 300000 nM
Ratio CC50/EC50 [11]: >1
Ratio [12]: 1
EC50 [13, 30]: 260000 nM
EC90 [13, 30]: > 300000 nM
Ratio CC50/EC50 [14]: >1
Ratio [15]: 1
CC50 [26]: > 300000 nM
Ratio [16]: 1

Nc1nc2c(ncn2CCOCP(=O)(O)O)c(=O)[nH]1 [GS-438]
Drug uptake [1]: Active
Drug uptake [27]: Active

Cc1cn([C@H]2C[C@H](N=[N+]=[N-])[C@@H](CO)O2)c(=O)[nH]c1=O [ZIDOVUDINE]
EC50 [19, 31]: 4 nM
CC50 ([20]; PBMC cells): > 1000 nM
selectivity ratio [21]: > 250
